Source: ChEMBL document CHEMBL1139576, “Synthesis and biological evaluation of benzothiazole derivatives as potent antitumor agents” (Bioorg Med Chem Lett, 2005)
In brackets after ≈: the same amount, converted by molar mass.

tested on: Mus musculus; experiment: In vivo percent inhibitory effect on tumor growth after 11 days against mouse Lewis lung carcinoma xenograft model (LLC) at the dose of 5 mg/kg/shot; (Schedule day=1,4,7); assay type: functional; details: 264 h, read-out: TGI
Summary of the method: (§1)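 Mouse Lewis lung carcinoma was inoculated subcutaneously into BDF1 female mice (n = 6) on day 0. Dosing was iv in 10% DMA/10% HCO60 (polyoxyethylene hydrogenated castor oil 60)/80% saline on the stated schedule. Tumor growth inhibition (%) was based on tumor volume at day 11, with significance by t test (p < 0.05).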

Structure (SMILES)	inhibition in vivo at 5 mg/kg
O=C(Nc1ccc2nc(NC(=O)C3CC3)sc2c1)c1c(Cl)cccc1Cl	63%

tested on: Mus musculus; experiment: Half life time in plasma at a single iv dose of 10 mg/kg; details: not given

Structure (SMILES)	T1/2
O=C(Nc1ccc2nc(NC(=O)C3CC3)sc2c1)c1c(Cl)cccc1Cl	3.29 h

tested on: Mus musculus; experiment: In vivo percent inhibitory effect on tumor growth after 11 days against mouse Lewis lung carcinoma xenograft model (LLC) at the dose of 20 mg/kg/shot; (Schedule day=1); assay type: functional; details: 264 h, read-out: TGI; summary of the method: as §1

Structure (SMILES)	inhibition in vivo at 20 mg/kg
O=C(Nc1ccc2nc(NC(=O)C3CC3)sc2c1)c1c(Cl)cccc1Cl	68%

species: Mus musculus; experiment: Half life time in plasma (concentration); assay type: functional, organism-based; details: not given
Summary of the method: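 Plasma levels were measured in BDF1 female mice after iv administration at 10 mg/kg, with n = 2 and the mean concentration–time profile reported. The plasma half-life was derived from these profiles.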

Structure (SMILES)	T1/2
O=C(Nc1ccc2nc(NC(=O)C3CCCCC3)sc2c1)c1c(Cl)cccc1Cl	1.1 h

tested on: WI-38 VA13; experiment: Cytotoxicity against tumorigenic cell line WI-38 VA-13 subline 2RA (VA-13);no cytotoxicity against parental cell line WI-38; assay type: functional, cell-based; details: Homo sapiens

Structure (SMILES)	EC50
CCOC(=O)Nc1nc2ccc(NC(=O)c3c(Cl)cccc3Cl)cc2s1	0.0026 µg/mL (≈ 0.00634 µM)
Cc1[nH][n+](C)c(C)c1C(=O)Nc1ccc2nc(NC(=O)C3CCCCC3)sc2c1	0.012 µg/mL
O=C(Nc1ccc2nc(NC(=O)C3CCCCC3)sc2c1)c1cccc(F)c1	0.64 µg/mL (≈ 1.61 µM)
O=C(O)CCC(=O)Nc1nc2ccc(NC(=O)c3c(Cl)cccc3Cl)cc2s1	> 6.6 µg/mL
Cc1coc(C)c1C(=O)Nc1ccc2nc(NC(=O)C3CCCCC3)sc2c1	2.7 µg/mL (≈ 6.79 µM)
CCCCCCCC(=O)Nc1nc2ccc(NC(=O)c3c(Cl)cccc3Cl)cc2s1	0.18 µg/mL (≈ 0.388 µM)
O=C(Nc1ccc2nc(NC(=O)C3CCCCC3)sc2c1)c1ccccc1Cl	0.025 µg/mL (≈ 0.0604 µM)
CCCC(C)C(=O)Nc1ccc2nc(NC(=O)C3CCCCC3)sc2c1 (stereo not drawn)	0.14 µg/mL (≈ 0.375 µM)
CC(C)OC(=O)Nc1nc2ccc(NC(=O)c3c(Cl)cccc3Cl)cc2s1	0.0026 µg/mL (≈ 0.00613 µM)
O=C(Nc1ccc2nc(NC(=O)C3CCCCC3)sc2c1)c1ccccc1Oc1ccccc1	0.1 µg/mL (≈ 0.212 µM)
O=C(Nc1ccc2nc(NCC3CCCCC3)sc2c1)c1c(Cl)cccc1Cl	4.3 µg/mL (≈ 9.9 µM)
O=C(Nc1nc2ccc(NC(=O)C3CCCO3)cc2s1)C1CCCCC1 (stereo not drawn)	1.3 µg/mL (≈ 3.48 µM)
Cc1cc(C(=O)Nc2ccc3nc(NC(=O)C4CCCCC4)sc3c2)c(C)n1C	> 6.2 µg/mL
CCCCCNc1nc2ccc(NC(=O)c3c(Cl)cccc3Cl)cc2s1	0.27 µg/mL (≈ 0.661 µM)
CCCC(=O)Nc1nc2ccc(NC(=O)c3c(Cl)cccc3Cl)cc2s1	0.01 µg/mL (≈ 0.0245 µM)
COC(=O)Nc1nc2ccc(NC(=O)c3c(Cl)cccc3Cl)cc2s1	0.0095 µg/mL (≈ 0.024 µM)
O=C(Nc1nc2ccc(NC(=O)c3c(Cl)cccc3Cl)cc2s1)Oc1ccccc1	1.1 µg/mL (≈ 2.4 µM)
CC(=O)Nc1nc2ccc(NC(=O)c3c(Cl)cccc3Cl)cc2s1	0.6 µg/mL (≈ 1.58 µM)
CCCCOc1ccc(S(=O)(=O)Nc2ccc3nc(NC(=O)C4CCCCC4)sc3c2)cc1	0.75 µg/mL (≈ 1.54 µM)
O=C(Nc1ccc2nc(NC(=O)C3CCC3)sc2c1)c1c(Cl)cccc1Cl	0.013 µg/mL (≈ 0.0309 µM)
O=C(Nc1ccc2nc(NC(=O)C3CC3)sc2c1)c1c(Cl)cccc1Cl	0.013 µg/mL (≈ 0.032 µM)

Structure (SMILES)	EC50
Cc1ccc(F)cc1S(=O)(=O)Nc1ccc2nc(NC(=O)C3CCCCC3)sc2c1	0.7 µg/mL (≈ 1.56 µM)
O=C(Nc1ccc2nc(NC(=O)C3CCCCC3)sc2c1)c1ccc(Br)cc1	> 4 µg/mL
CCCCCCNC(=O)Nc1nc2ccc(NC(=O)c3c(Cl)cccc3Cl)cc2s1	0.29 µg/mL (≈ 0.623 µM)
N#Cc1ccc(C(=O)Nc2ccc3nc(NC(=O)C4CCCCC4)sc3c2)cc1	3.3 µg/mL (≈ 8.16 µM)
O=C(Nc1nc2ccc(N/C(S)=N/c3ccccc3OC(F)(F)F)cc2s1)C1CCCCC1	2.3 µg/mL (≈ 4.65 µM)
O=C(Nc1ccc2nc(NC(=O)C3CCCCC3)sc2c1)c1c(F)cccc1C(F)(F)F	0.032 µg/mL (≈ 0.0687 µM)
Cc1ccccc1C(=O)Nc1ccc2nc(NC(=O)C3CCCCC3)sc2c1	0.085 µg/mL (≈ 0.216 µM)
N#Cc1cccc(C(=O)Nc2ccc3nc(NC(=O)C4CCCCC4)sc3c2)c1	0.52 µg/mL (≈ 1.29 µM)
CC(C)CC(=O)Nc1nc2ccc(NC(=O)c3c(Cl)cccc3Cl)cc2s1	0.012 µg/mL (≈ 0.0284 µM)
CCCCNC(=O)Nc1nc2ccc(NC(=O)c3c(Cl)cccc3Cl)cc2s1	0.028 µg/mL (≈ 0.064 µM)
COc1ccccc1Nc1nc2ccc(NC(=O)c3c(Cl)cccc3Cl)cc2s1	> 7.2 µg/mL
O=C(Nc1ccc2nc(NC(=O)C3CCCCC3)sc2c1)c1ccc(Cl)cc1Cl	> 4 µg/mL
CC(C)(C)OC(=O)Nc1nc2ccc(NC(=O)c3c(Cl)cccc3Cl)cc2s1	0.027 µg/mL (≈ 0.0616 µM)
O=C(Nc1nc2ccc(NC(=S)Nc3ccc4c(c3)OCCO4)cc2s1)C1CCCCC1	1.6 µg/mL (≈ 3.41 µM)
CCC(C)(C)C(=O)Nc1ccc2nc(NC(=O)C3CCCCC3)sc2c1	1 µg/mL (≈ 2.68 µM)
O=C(NCc1ccccc1)Nc1nc2ccc(NC(=O)c3c(Cl)cccc3Cl)cc2s1	0.15 µg/mL (≈ 0.318 µM)
Cc1cccc(C)c1NC(=O)Nc1ccc2nc(NC(=O)C3CCCCC3)sc2c1	0.56 µg/mL (≈ 1.33 µM)
O=C(Nc1ccc2nc(NC(=O)C3CCCCC3)sc2c1)c1ccccc1C(F)(F)F	0.024 µg/mL (≈ 0.0536 µM)
CC(C)NC(=O)Nc1nc2ccc(NC(=O)c3c(Cl)cccc3Cl)cc2s1	0.03 µg/mL (≈ 0.0709 µM)
Cn1nccc1C(=O)Nc1ccc2nc(NC(=O)C3CCCCC3)sc2c1	0.58 µg/mL (≈ 1.51 µM)
Cc1ccc(C(=O)Nc2ccc3nc(NC(=O)C4CCCCC4)sc3c2)cc1	5.1 µg/mL (≈ 13 µM)

Structure (SMILES)	EC50
O=C(Nc1ccc2nc(NC(=O)C3CCCCC3)sc2c1)c1cccnc1Cl	0.075 µg/mL (≈ 0.181 µM)
O=C(Nc1ccc2nc(NC(=O)C3CCCCC3)sc2c1)c1cccc(Oc2ccccc2)c1	> 4 µg/mL
CC(C)COC(=O)Nc1ccc2nc(NC(=O)C3CCCCC3)sc2c1	0.72 µg/mL (≈ 1.92 µM)
COc1cccc(Nc2nc3ccc(NC(=O)c4c(Cl)cccc4Cl)cc3s2)c1	> 7.2 µg/mL
CCOC(=O)Nc1nc2cc(NC(=O)c3c(Cl)cccc3Cl)ccc2s1	2.5 µg/mL (≈ 6.09 µM)
Cc1cc(C(=O)Nc2ccc3nc(NC(=O)C4CCCCC4)sc3c2)n(C)n1	0.12 µg/mL (≈ 0.302 µM)
CC(C)COC(=O)Nc1nc2ccc(NC(=O)c3c(Cl)cccc3Cl)cc2s1	0.0035 µg/mL (≈ 0.00798 µM)
COCCOC(=O)Nc1nc2ccc(NC(=O)c3c(Cl)cccc3Cl)cc2s1	0.011 µg/mL (≈ 0.025 µM)
Cn1ncc([N+](=O)[O-])c1C(=O)Nc1ccc2nc(NC(=O)C3CCCCC3)sc2c1	0.026 µg/mL (≈ 0.0607 µM)
CC(=O)Nc1ccc2nc(NC(=O)C3CCCCC3)sc2c1	2.7 µg/mL (≈ 8.51 µM)
NCCC(=O)Nc1nc2ccc(NC(=O)c3c(Cl)cccc3Cl)cc2s1	5.3 µg/mL (≈ 12.9 µM)
C=CCOC(=O)Nc1ccc2nc(NC(=O)C3CCCCC3)sc2c1	0.58 µg/mL (≈ 1.61 µM)
O=C(Nc1ccc2nc(NC(=O)C3CCCCC3)sc2c1)c1ccccc1F	0.14 µg/mL (≈ 0.352 µM)
O=C(NCCc1ccccc1)Nc1ccc2nc(NC(=O)C3CCCCC3)sc2c1	0.7 µg/mL (≈ 1.66 µM)
CCNC(=O)Nc1nc2ccc(NC(=O)c3c(Cl)cccc3Cl)cc2s1	0.032 µg/mL (≈ 0.0782 µM)
O=C(Nc1ccc2nc(NC(=O)C3CCCCC3)sc2c1)c1c(Cl)cccc1Cl	0.015 µg/mL (≈ 0.0335 µM)
COc1ccc(C(=O)Nc2ccc3nc(NC(=O)C4CCCCC4)sc3c2)cc1	4.9 µg/mL (≈ 12 µM)
COc1ccc(Nc2nc3ccc(NC(=O)c4c(Cl)cccc4Cl)cc3s2)cc1	0.87 µg/mL (≈ 1.96 µM)
CCCOC(=O)Nc1nc2ccc(NC(=O)c3c(Cl)cccc3Cl)cc2s1	0.0025 µg/mL (≈ 0.00589 µM)
Cc1nc(C)c(C(=O)Nc2ccc3nc(NC(=O)C4CCCCC4)sc3c2)s1	0.39 µg/mL (≈ 0.941 µM)

tested on: Mus musculus; experiment: In vivo percent inhibitory effect on tumor growth after 11 days against mouse Lewis lung carcinoma xenograft model (LLC) at the dose of 40 mg/kg/shot; (Schedule day=1,4,7); assay type: functional; details: 264 h, read-out: TGI; summary of the method: as §1

Structure (SMILES)	inhibition in vivo at 40 mg/kg
Cn1ncc([N+](=O)[O-])c1C(=O)Nc1ccc2nc(NC(=O)C3CCCCC3)sc2c1	15%
O=C(Nc1ccc2nc(NC(=O)C3CCCCC3)sc2c1)c1c(Cl)cccc1Cl	35%
